TNAP inh hi DEA: blocks human TNAP under high phosphate acceptor concentration; P05186; AID 1135; purified TNAP, CDP-star luminescence, 1 M DEA; inhibition, % at 20 µM; 200,000 compounds, 0.03% hits;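 active means over 50% inhibition of tissue-nonspecific alkaline phosphatase at 20 µM in the single-dose screen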;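 further: plate controls were DMSO wells for no effect and EDTA-quenched wells as full inhibition for full effect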
Target sequence (P05186 whole entry, looked up): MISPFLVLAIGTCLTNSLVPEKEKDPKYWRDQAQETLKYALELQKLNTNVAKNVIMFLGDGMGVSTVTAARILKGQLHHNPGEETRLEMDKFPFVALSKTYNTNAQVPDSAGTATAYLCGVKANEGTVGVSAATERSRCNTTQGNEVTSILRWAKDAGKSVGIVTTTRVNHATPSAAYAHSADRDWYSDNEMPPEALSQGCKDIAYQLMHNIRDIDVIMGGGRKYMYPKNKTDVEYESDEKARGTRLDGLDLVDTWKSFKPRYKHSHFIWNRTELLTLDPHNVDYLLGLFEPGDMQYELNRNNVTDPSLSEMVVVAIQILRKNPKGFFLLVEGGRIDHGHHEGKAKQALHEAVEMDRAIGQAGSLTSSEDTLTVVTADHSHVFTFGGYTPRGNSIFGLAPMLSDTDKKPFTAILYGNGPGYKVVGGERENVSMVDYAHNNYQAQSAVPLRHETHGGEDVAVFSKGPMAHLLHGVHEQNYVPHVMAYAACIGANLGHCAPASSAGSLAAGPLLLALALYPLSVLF
TNAP inh noacc: inhibitors of human TNAP without phosphate acceptor | inhibition, % at 20 µM | AID 1012 | 200,000 compounds, 0.26% hits | P05186 | purified TNAP, CDP-star luminescence, 30 min;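 active means tissue-nonspecific alkaline phosphatase inhibition above about 50% at 20 µM in the single-dose screen, limit read from the data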;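 further: 0% = DMSO negative control and 100% = EDTA positive control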
bCat KO growth: beta-catenin-lacking colon tumor cell growth suppression; viability, % at 10 µM; HCT116 beta-catenin knockout viability, CellTiter-Glo, 60 h; hits give low values; 140,000 compounds, 1.5% hits;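 active means viability at or under a set limit, the compound median less 4 SD, cut at about 6% in these data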;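 further: 0% = Hyamine 1622 control at 20 µM and 100% = untreated cell control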
PTEN del growth: suppresses growth of cells with PTEN deletion; viability, % at 10 µM; 140,000 compounds, 1.2% hits; HCT116 PTEN-null viability, CellTiter-Glo, 60 h; hits give low values; AID 827;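 active means viability at or below a set limit, 4 SD under the median of all tested compounds, cut at about 3.7% in these data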;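 further: PTEN knockout HCT116 line with beta catenin targeted HCT116 as companion control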
L major viab: inhibitors of Leishmania major promastigote growth; Leishmania major promastigotes, resazurin fluorescence viability; inhibition, % at 10 µM; 200,000 compounds, 9% hits; AID 1063; in the data active means inhibition above about 50%;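 further: promastigotes grown with compound for 44 hours at 28 °C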
TNAP act hi DEA: increases human TNAP activity under high phosphate acceptor concentration; P05186; purified TNAP, CDP-star luminescence, 1 M DEA, 30 min; hits give high values; 0 = EDTA background, 1 = DMSO-only activity; activation factor at 20 µM; 200,000 tested, under 10 active;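 active means activation factor at least 2 at 20 µM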
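Test system – human TNAP · Doses – 20 µM single point · Incubation – 30 min, room temperature · Signal – luminescent substrate turnover signal · Read-out basis – activation factor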
* = called active by the depositor; . = not tested or not shown. Only some compounds are listed: those with a hit (about 9.6% of all), similar ones and a draw of the others.

SMILES | TNAP inh hi DEA | TNAP inh noacc | bCat KO growth | PTEN del growth | L major viab | TNAP act hi DEA
CCN(c1cccc(C)c1)S(=O)(=O)c1cccc(C(=O)O)c1 | 0 | -16 | 86 | 95 | -10 | 1
CCC(C)NC(=O)CSc1ccc(Cl)cc1 (stereo not given) | -6 | -9 | 82 | 100 | -4 | 1.1
O=C(CN1C(=O)c2ccccc2C1=O)NNC1=NS(=O)(=O)c2ccccc21 | -2 | -4 | 99 | 95 | 61* | 1
CCOC(=O)c1c(NC(=O)CSc2nnc(-c3c[nH]c4ccccc34)n2CC)sc2c1CCCC2 | -5 | -8 | 50 | 39 | 55* | 1.1
Cc1cc(NC(=O)CN2CCN(C/C=C/c3ccccc3)CC2)c([N+](=O)[O-])cc1C | 1 | 3 | 89 | 74 | 85* | 1
CSc1ccc(CN2CCN(CC=C(C)C)C(CCO)C2)cc1 (stereo not given) | -4 | -8 | . | . | 65* | 1
CCCCOc1ccccc1NC(=O)C=C(C)C | -4 | -12 | 102 | 95 | 4 | 1
CSCCC(NC(=O)c1cccc(S(=O)(=O)N2CCOCC2)c1)C(=O)Nc1cccc(C)c1 (stereo not given) | -4 | -5 | 73 | 73 | 70* | 1
CC(NC(=O)c1ccc(Br)cc1)c1ccccc1 (stereo not given) | -1 | -6 | 84 | 88 | -2 | 1
CCN(CC)c1ccc(CN2CCC(C(=O)NCc3ccc(C)cc3)CC2)cc1 | -10 | -60 | . | . | 48 | 1.1
COC(=O)NC(=C(Cl)Cl)S(=O)(=O)c1ccccc1 | -3 | -10 | 2.6* | 1.9* | 97* | 1
COc1cc(/C=N/NC(=O)c2cc(-c3ccc4c(c3)OCO4)n[nH]2)ccc1O | -2 | 87* | 71 | 66 | 21 | 1
Cc1ccc(NC(=S)N=Nc2c(O)[nH]c3ccccc23)cc1 | 22 | -13 | . | . | 91* | 0.8
O=C(Nc1ccc(NC(=O)c2cccs2)c(Cl)c1)c1ccco1 | -5 | -8 | . | . | 59* | 1.1
Cc1ccc(NC(=O)CCSc2nnc(C)s2)cc1 | -1 | -6 | 88 | 92 | 1 | 1
CCOC(=O)c1ccc(Oc2c(C)oc3c(CN4CCN(C)CC4)c(O)ccc3c2=O)cc1 | -1 | -6 | 92 | 102 | 100* | 1
CN(C)CCNC(=O)CNC(=S)N(CCCN1CCOCC1)Cc1cccs1 | -2 | -34 | . | . | -1 | 1
Cc1cc(N2CCN(C)CC2)nc2ccc(NC(=S)NCCCN3CCc4ccccc4C3)cc12 | -3 | -4 | . | . | 100* | 1
NC(=S)NC(=O)/C=C/c1ccccc1 | -2 | -4 | . | . | 15 | 1
Cc1cc(-c2ccc([N+](=O)[O-])cc2)nc2ccccc12 | -4 | -5 | . | . | 1 | 1
Nc1nc(Nc2cccc(F)c2)nc2ccccc12 | -9 | -15 | 70 | 71 | 89* | 1.1
COc1ccc(-n2cc(C(=O)O)c3ccccc3c2=O)cc1 | 1 | 15 | 89 | 96 | -8 | 1
Cc1ccc([N+](=O)[O-])cc1NC(=S)NC(=O)c1cccs1 | 0 | -14 | 75 | 75 | -7 | 1
CCOC(=O)C=C(C(=O)OCC)C(=O)OCC | -7 | -9 | . | . | 100* | 1.1
OC(COc1ccc2ccccc2c1)Cn1ccnc1 (stereo not given) | -3 | -4 | 103 | 96 | 98* | 1
SMILES | TNAP inh hi DEA | TNAP inh noacc | bCat KO growth | PTEN del growth | L major viab | TNAP act hi DEA
COC(=O)c1ccc(Oc2nc(C)cc(Oc3ccccc3)n2)cc1 | -6 | -15 | 92 | 94 | 95* | 1.1
CCOC(=O)c1c(C)c(-c2ccccc2)n(CC(=O)NCCCN(CC)CC)c1C | -5 | -17 | . | . | 51* | 1.1
COc1ccc(-c2nn(-c3ccccc3)cc2/C=N/Nc2ccc(S(N)(=O)=O)cc2[N+](=O)[O-])cc1OC | 16 | 17 | . | . | 14 | 0.8
Cc1cccc(N2C(=O)c3cccc4c(N5CCCCC5)c([N+](=O)[O-])cc(c34)C2=O)c1C | 6 | 5 | 87 | 78 | 89* | 0.9
O=C(/C=C1\SC(=O)N(CC(=O)Nc2ccc(Cl)cc2)C1=O)Nc1ccc(F)cc1 | 1 | -6 | 94 | 90 | 22 | 1
Cc1ccc(C(=O)O/N=C(\N)c2cccc([N+](=O)[O-])c2)cc1 | 1 | -2 | 74 | 72 | 11 | 1
O=C(NCCO)C(=O)NCC1OCCCN1S(=O)(=O)c1cccs1 (stereo not given) | -1 | -10 | 103 | 95 | 56* | 1
CC(NC(=O)c1cc(S(=O)(=O)N(C)C)ccc1N1CCCC1)C1CC2CCC1C2 (stereo not given) | -3 | -13 | . | . | 25 | 1
N#Cc1nc(-c2cccc3ccccc23)oc1NCCN1CCCCC1 | -3 | -5 | 57 | 47 | 100* | 1
CCOC(=O)c1sc(NC(=O)Nc2ccccc2)cc1C | -4 | -11 | 10 | 8 | 92* | 1
Nc1ccccc1NC1CCCCC1 | 5 | -5 | . | . | 54* | 0.9
O=C(Nc1ccn(-c2ccccc2)n1)c1ccccc1Br | 5 | -2 | 85 | 85 | 5 | 1
Cc1ccccc1NC(=S)NC(C)CCc1ccccc1 (stereo not given) | 3 | -10 | 60 | 62 | 62* | 1
COc1cccc(CN(Cc2ccco2)C(c2ccc(F)cc2)c2nnnn2C(C)(C)C)c1 (stereo not given) | -9 | 3 | 19 | 34 | 58* | 1.1
Cc1ccc(NC2CCCCC2NS(=O)(=O)c2ccc(Cl)cc2)cc1 (stereo not given) | -4 | -5 | 72 | 88 | 6 | 1
COc1ccc(-c2cn3cccnc3n2)cc1NC(=O)c1ccc(Br)o1 | -3 | -9 | 66 | 60 | 99* | 1
COc1cc(NC(=O)Cn2nc(Cc3cccnc3)c3ccccc3c2=O)cc(OC)c1OC | 0 | -7 | 84 | 92 | -3 | 1
COc1ccc(S(=O)(=O)N(C)CC(=O)N2CCC(C)CC2)cc1Cl | 2 | -6 | 94 | 107 | 97* | 1
COc1cc2c(cc1OC)CN(CC(=O)NC(=O)NC1CCCCC1)CC2 | -2 | -17 | . | . | 0 | 1
CC1(C)CC(NCc2ccncc2)CC(C)(C)N1 | -7 | -11 | . | . | -4 | 1.1
Cn1c(N2CCOCC2)c(/C=N/O)c2ccccc21 | -6 | -8 | . | . | 3 | 1.1
O=C(/C=C/c1ccccc1)c1ccc2c3c(cccc13)CC2 | -5 | -23 | 1.4* | 1.8* | 71* | 1
N=c1c2c(-c3ccccc3)c(-c3ccccc3)oc2ncn1CCN1CCOCC1 | 0 | -3 | 26 | 24 | 16 | 1
COc1ccc(-n2ncc(S(=O)(=O)c3ccccc3)c2-c2ccc(Cl)cc2)cc1 | 1 | -9 | 67 | 40 | 99* | 1
